Experimental data as given in ChEMBL document CHEMBL1158809, “Pseudotrienic acids A and B, two bioactive metabolites from Pseudomonas sp. MF381-IODS” (2005).
Active and inactive are the calls of the source. The rule behind the calls is not given here.

Columns and labels:
[1] = test system: Pseudomonas savastanoi; assay: Antimicrobial activity against Pseudomonas savastanoi up to 100 ug/mL; format: functional, organism-based
Procedure, shortened: (§1)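 Minimum inhibitory concentration was measured in a microtiter plate growth bioassay against a panel of human and agricultural fungal pathogens and Gram-positive and Gram-negative bacteria.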

[2] = test system: Fusarium culmorum; assay: Antimicrobial activity against Fusarium culmorum up to 100 ug/mL; format: functional, organism-based; procedure, shortened: as §1
[3] = test system: Pseudomonas syringae; assay: Antimicrobial activity against Pseudomonas syringae pv. syringae; format: functional
[4] = test system: Candida albicans; assay: Antimicrobial activity against Candida albicans up to 100 ug/mL; format: functional, organism-based; procedure, shortened: as §1
[5] = test system: Microsporum canis; assay: Antimicrobial activity against Microsporum canis up to 100 ug/mL; format: functional, organism-based; procedure, shortened: as §1
[6] = test system: Drechslera; assay: Antimicrobial activity against Drechslera sorokiniana up to 100 ug/mL; format: functional, organism-based; procedure, shortened: as §1
[7] = test system: Fusarium oxysporum; assay: Antimicrobial activity against Fusarium oxysporum up to 100 ug/mL; format: functional, organism-based; procedure, shortened: as §1
[8] = test system: Heterobasidion annosum; assay: Antimicrobial activity against Heterobasidion annosum up to 100 ug/mL; format: functional, organism-based; procedure, shortened: as §1
[9] = test system: Staphylococcus aureus; assay: Antimicrobial activity against Staphylococcus aureus; format: functional
[10] = test system: Aspergillus fumigatus; assay: Antimicrobial activity against Aspergillus fumigatus up to 100 ug/mL; format: functional, organism-based; procedure, shortened: as §1

| MIC [3] [µg/mL] | MIC [9] [µg/mL] | Structure (SMILES) | Activity [1] | Activity [2] | Activity [4] | Activity [5] | Activity [6] | Activity [7] | Activity [8] | Activity [10] |
| --- | --- | --- | --- | --- | --- | --- | --- | --- | --- | --- |
| 70 | 70 | CCCCCCCCCC(O)/C=C/C(C)=C/CC(=O)NC[C@H](O)[C@H](C)C(=O)NCC/C=C/C=C/C=C/C(=O)O (mixture of isomers) [PSEUDOTRIENIC ACID A] | inactive | inactive | inactive | inactive | inactive | inactive | inactive | inactive |
| 70 | 70 | CCCCCCCC(O)/C=C/C(C)=C/CC(=O)NC[C@H](O)[C@H](C)C(=O)NCC/C=C/C=C/C=C/C(=O)O (mixture of isomers) [PSEUDOTRIENIC ACID B] | inactive | inactive | inactive | inactive | inactive | inactive | inactive | inactive |
